This passage reports IC50 results from ChEMBL document CHEMBL1133577, “Design and synthesis of piperazine-based matrix metalloproteinase inhibitors” (J Med Chem, 2000).

For one assay, the target named is Collagenase 3 (Homo sapiens, UniProt P45452). The experiment in a line: In vitro inhibitory activity against matrix metalloprotease-13 (MMP-13).
The target in a further assay is T1, Interstitial collagenase (Homo sapiens, UniProt P03956).
T1 sequence (P03956 whole entry): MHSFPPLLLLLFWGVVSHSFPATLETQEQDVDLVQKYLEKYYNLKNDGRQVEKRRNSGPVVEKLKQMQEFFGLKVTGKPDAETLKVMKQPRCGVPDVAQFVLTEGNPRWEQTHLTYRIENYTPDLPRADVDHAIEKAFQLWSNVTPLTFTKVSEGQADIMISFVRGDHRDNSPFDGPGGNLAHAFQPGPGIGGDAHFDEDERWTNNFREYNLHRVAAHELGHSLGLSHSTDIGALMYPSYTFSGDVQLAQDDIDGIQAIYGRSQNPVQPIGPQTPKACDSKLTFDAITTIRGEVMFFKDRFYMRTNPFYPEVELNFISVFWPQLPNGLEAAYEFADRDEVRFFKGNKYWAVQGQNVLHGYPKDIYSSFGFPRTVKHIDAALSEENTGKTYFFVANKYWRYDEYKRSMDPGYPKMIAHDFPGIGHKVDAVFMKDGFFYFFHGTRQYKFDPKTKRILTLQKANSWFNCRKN
The experiment in a line: In vitro inhibitory activity against matrix metalloprotease-1 (MMP-1).

In assay [1] the target is Matrix metalloproteinase-9 (Homo sapiens, UniProt P14780). The experiment in a line: In vitro inhibitory activity against matrix metalloprotease-9 (MMP-9).
The next assay has as its target T2, Matrilysin (Homo sapiens, UniProt P09237).
T2 sequence (P09237 whole entry): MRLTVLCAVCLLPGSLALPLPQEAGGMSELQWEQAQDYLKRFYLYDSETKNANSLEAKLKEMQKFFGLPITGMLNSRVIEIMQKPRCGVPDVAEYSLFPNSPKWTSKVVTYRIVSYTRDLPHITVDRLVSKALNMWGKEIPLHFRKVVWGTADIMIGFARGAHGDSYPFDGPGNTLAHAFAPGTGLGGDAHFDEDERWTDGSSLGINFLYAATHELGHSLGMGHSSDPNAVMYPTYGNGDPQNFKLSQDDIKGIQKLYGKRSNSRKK
The experiment in a line: In vitro inhibitory activity against matrix metalloprotease-7 (MMP-7). The method in brief: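 MMP-7 supplied as active enzyme. It was incubated with 8 µM […] in 50 mM Tris-HCl pH 7.5, 10 mM CaCl2, 0.15 M NaCl, 0.05% Brij for 20-30 min at 37 °C with varying inhibitor. The reaction was quenched with 50 mM EDTA and fluorescence read at ex 328/em 393 nm. Activity is expressed as % of uninhibited control, triplicates; IC50 from 4-parameter logistic fit.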

For a further assay, the target named is Stromelysin-1 (Homo sapiens, UniProt P08254). The experiment in a line: In vitro inhibitory activity against matrix metalloprotease-3 (MMP-3).

Structures are written as SMILES.

Chain of Matrix metalloproteinase-9 (P14780 whole entry): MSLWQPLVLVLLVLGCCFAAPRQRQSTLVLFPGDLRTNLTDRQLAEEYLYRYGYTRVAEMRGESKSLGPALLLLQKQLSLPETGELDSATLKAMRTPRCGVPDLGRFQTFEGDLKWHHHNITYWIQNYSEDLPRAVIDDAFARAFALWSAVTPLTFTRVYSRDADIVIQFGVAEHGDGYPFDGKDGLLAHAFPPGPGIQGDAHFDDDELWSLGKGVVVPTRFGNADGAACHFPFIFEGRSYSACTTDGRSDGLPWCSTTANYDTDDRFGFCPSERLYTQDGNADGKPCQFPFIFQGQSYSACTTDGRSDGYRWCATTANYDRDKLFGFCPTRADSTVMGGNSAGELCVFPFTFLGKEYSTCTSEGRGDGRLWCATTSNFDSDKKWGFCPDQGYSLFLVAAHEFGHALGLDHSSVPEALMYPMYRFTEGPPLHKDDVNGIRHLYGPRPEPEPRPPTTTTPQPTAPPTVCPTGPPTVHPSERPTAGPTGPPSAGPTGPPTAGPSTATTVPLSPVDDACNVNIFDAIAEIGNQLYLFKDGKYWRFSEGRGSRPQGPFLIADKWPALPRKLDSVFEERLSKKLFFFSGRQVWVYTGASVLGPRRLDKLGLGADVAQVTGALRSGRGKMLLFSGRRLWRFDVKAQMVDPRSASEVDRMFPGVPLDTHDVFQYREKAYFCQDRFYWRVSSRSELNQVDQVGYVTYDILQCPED
Chain of Stromelysin-1 (P08254 whole entry): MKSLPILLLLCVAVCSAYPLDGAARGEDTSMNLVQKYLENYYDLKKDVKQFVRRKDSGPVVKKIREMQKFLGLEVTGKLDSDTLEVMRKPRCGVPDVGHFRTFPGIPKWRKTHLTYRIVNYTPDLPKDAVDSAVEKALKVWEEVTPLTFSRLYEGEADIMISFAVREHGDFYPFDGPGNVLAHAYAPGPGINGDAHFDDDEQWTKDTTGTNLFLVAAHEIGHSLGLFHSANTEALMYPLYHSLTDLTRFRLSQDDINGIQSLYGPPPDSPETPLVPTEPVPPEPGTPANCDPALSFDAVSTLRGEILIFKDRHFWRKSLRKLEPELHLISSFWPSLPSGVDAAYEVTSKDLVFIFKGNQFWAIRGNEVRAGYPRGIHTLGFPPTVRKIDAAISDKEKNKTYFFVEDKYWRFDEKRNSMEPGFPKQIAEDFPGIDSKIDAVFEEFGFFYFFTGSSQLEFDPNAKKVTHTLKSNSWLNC

As to `COc1ccc(S(=O)(=O)N2CCN(C(=O)c3cccnc3)CC2C(=O)NO)cc1` (stereo not given), the IC50 against Collagenase 3 was found to be 57 nM; at Interstitial collagenase, 994 nM; in assay [1] it was 32 nM; against Matrilysin, 27700 nM; at Stromelysin-1, 184 nM.

`COc1ccc(S(=O)(=O)N2CCN(S(=O)(=O)c3sc(N)nc3C)CC2C(=O)NO)cc1` (stereo not given): the IC50 at Collagenase 3 stood at 2 nM; against Interstitial collagenase, 31 nM; in assay [1] it was 2.1 nM; at Matrilysin, 1280 nM; at Stromelysin-1 it was 2.5 nM.

`COc1ccc(S(=O)(=O)N2CCN(C(=O)c3cccs3)CC2C(=O)NO)cc1` (stereo not given): the IC50 against Collagenase 3 was found to be 1.9 nM; against Interstitial collagenase it was 68 nM; in assay [1] it was 1.3 nM; on Matrilysin, 710 nM; against Stromelysin-1, 15 nM.

Turning to `CCOCCCOC(=O)N1CCN(S(=O)(=O)c2ccc(OC)cc2)C(C(=O)NO)C1` (stereo not given), the IC50 came to 0.7 nM against Collagenase 3; 22 nM at Interstitial collagenase; 0.6 nM in assay [1]; 483 nM against Matrilysin; 5.3 nM against Stromelysin-1.

In the case of `COc1ccc(S(=O)(=O)N2CCN(C(=O)OCc3cccnc3)CC2C(=O)NO)cc1` (stereo not given), the IC50 amounted to 1 nM against Collagenase 3; 18 nM against Interstitial collagenase; 1.9 nM in assay [1]; 502 nM against Matrilysin; 8.9 nM against Stromelysin-1.
